We go through 14 compounds from ChEMBL document CHEMBL2021769, “Isolation, structure elucidation, and biological evaluation of 16,23-epoxycucurbitacin constituents from Eleaocarpus chinensis” (J Nat Prod, 2012).

Assay [1] has as its system HT-29. The assay can be described thus: Cytotoxicity against human HT-29 cells after 3 days by sulforhodamine B assay. Type of assay: functional, cell-based. The following applies: HT-29, 72 h. In general terms: The SRB assay estimates cell density from bound dye.
The test system of assay [2] is HT-29. In words: Cytotoxicity against human HT-29 cells after 3 days by mitochondrial transmembrane potential assay. Type of assay: functional, cell-based. As to conditions: HT-29, 72 h.
Assay [3] relates to HT-29. In words: Antitumor activity against human HT-29 cells xenografted in immunodeficient NCr nu/nu mouse assessed as inhibition of tumor growth at 0.5 to 10 mg/kg, ip dosed as four daily injections on day 3,4,5 and 6 followed by fiber retrieval on day 7 by in-vivo hollow fiber assay. The class given is functional, organism-based. In a few lines: (§1)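 Murine hollow fiber model, ip route; fibers loaded per fiber with HT29 1 × 10⁶, MCF-7 5 × 10⁶, or MDA-MB-435 1 × 10⁶ cells. Dosing 0.5 to 10 mg/kg per day for four days in 5% EtOH/5% Tween 80 in physiologic saline; paclitaxel positive control at 2.0 mg/kg per day for four days. Proliferation inhibition assessed in each cell type.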
(In general: Xenograft models place foreign cells or tissue in a host animal.)

For the next assay, the system named is MCF7. The assay can be described thus: Antitumor activity against human MCF7 cells xenografted in immunodeficient NCr nu/nu mouse assessed as inhibition of tumor growth at 0.5 to 10 mg/kg, ip dosed as four daily injections on day 3,4,5 and 6 followed by fiber retrieval on day 7 by in-vivo hollow fiber assay. Type of assay: functional, organism-based. In a few lines:
as §1

The subject of the next assay is MDA-MB-435. The assay can be described thus: Antitumor activity against human MDA-MB-435 cells xenografted in immunodeficient NCr nu/nu mouse assessed as inhibition of tumor growth at 0.5 to 10 mg/kg, ip dosed as four daily injections on day 3,4,5 and 6 followed by fiber retrieval on day 7 by in-vivo hollow fiber assay. The class given is functional, organism-based. The method, boiled down:
as §1

Active and inactive are the calls of the source. No cut-off for these calls is given here. Bounds are passed on as bounds.

For orientation: IC50 means the concentration that gives 50% inhibition. In turn, `C=C(C)C(=O)[C@H]1C[C@](C)(O)[C@H]2[C@@H](C[C@@]3(C)[C@@H]4CC=C5[C@@H](CC[C@H](O)C5(C)C)[C@]4(C)C(=O)C[C@]23C)O1` [ELAEOCARPUCIN D] showed an IC50 in the assay with HT-29 [1] of 5.6 µM.
Consider `C=C(C)[C@H](O)[C@H]1C[C@](C)(O)[C@H]2[C@@H](C[C@@]3(C)[C@@H]4CC=C5[C@@H](CC[C@H](O)C5(C)C)[C@]4(C)C(=O)C[C@]23C)O1` [ELAEOCARPUCIN A], for which the IC50 was > 10 µM in the assay on HT-29 [1] and > 20 µM in the assay with HT-29 [2].
For the compound `C/C(=C\[C@H]1C[C@](C)(O)[C@H]2[C@@H](C[C@@]3(C)[C@@H]4CC=C5[C@@H](CC[C@H](O)C5(C)C)[C@]4(C)C(=O)C[C@]23C)O1)CO` [ELAEOCARPUCIN C], the figures for the IC50 with HT-29 [1] and with HT-29 [2] were 0.41 µM and > 20 µM, respectively. For the same compound, the inhibition entry with HT-29 [3], with MCF7 and with MDA-MB-435 was “inactive” in each case.
Regarding `CC(C)(O)/C=C/C(=O)[C@](C)(O)[C@H]1[C@H](O)C[C@@]2(C)[C@@H]3CC=C4[C@@H](C=C(O)C(=O)C4(C)C)[C@]3(C)C(=O)C[C@]12C` [CUCURBITACIN I], the IC50 in the assay on HT-29 [1] was 0.19 µM.
For `CC(C)(O)/C=C/C(=O)[C@](C)(O)[C@H]1[C@H](O)C[C@@]2(C)[C@@H]3CC=C4[C@@H](CC(=O)[C@H](O)C4(C)C)[C@]3(C)C(=O)C[C@]12C`, the 50% inhibitory concentration (IC50) with HT-29 [1] is 0.039 µM; with HT-29 [2] it was > 20 µM.
`CC(C)=C[C@H]1C[C@](C)(O)[C@H]2[C@@H](C[C@@]3(C)[C@@H]4C(=O)C=C5[C@@H](CC[C@H](O)C5(C)C)[C@]4(C)C(=O)C[C@]23C)O1` [ELAEOCARPUCIN H]: in the assay with HT-29 [1], inhibition was half-maximal at 2.7 µM (IC50).
Still for that read-out and setting: as for `CC(=O)OC(C)(C)/C=C/C(=O)[C@](C)(O)[C@H]1[C@H](O)C[C@@]2(C)[C@@H]3CC=C4[C@@H](C[C@H](O)[C@@H](O)C4(C)C)[C@]3(C)C(=O)C[C@]12C`, the figure is 0.54 µM.
Consider `CC(C)=C[C@H]1C[C@](C)(O)[C@H]2[C@@H](C[C@@]3(C)[C@@H]4CC=C5[C@@H](CC[C@H](O)C5(C)C)[C@]4(C)C(=O)C[C@]23C)O1`, for which the concentration for half-maximal inhibition (IC50) is > 10 µM in the assay with HT-29 [1] and > 20 µM with HT-29 [2].
As for `CC(C)(O)C[C@H]1C[C@](C)(O)[C@H]2[C@@H](C[C@@]3(C)[C@@H]4CC=C5[C@@H](CC[C@H](O)C5(C)C)[C@]4(C)C(=O)C[C@]23C)O1` [ELAEOCARPUCIN F], the values for the IC50 with HT-29 [1] and in the assay with HT-29 [2] were > 10 µM and > 20 µM, respectively.
For `C=C(C)[C@@H](O)[C@H]1C[C@](C)(O)[C@H]2[C@@H](C[C@@]3(C)[C@@H]4CC=C5[C@@H](CC[C@H](O)C5(C)C)[C@]4(C)C(=O)C[C@]23C)O1` [ELAEOCARPUCIN B], in that order: > 10 µM and > 20 µM.
In the assay with HT-29 [1], `CC(C)=C[C@@H]1O[C@@H]2C[C@@]3(C)[C@@H]4CC=C5[C@@H](CC[C@H](O)C5(C)C)[C@]4(C)C(=O)C[C@]3(C)[C@H]2[C@@](C)(O)[C@@H]1O` [ELAEOCARPUCIN G] showed a concentration for half-maximal inhibition (IC50) of 2.9 µM.
On to `CC(C)(O)/C=C/C(=O)[C@](C)(O)[C@H]1[C@H](O)C[C@@]2(C)[C@@H]3CC=C4[C@@H](C[C@H](O)C(=O)C4(C)C)[C@]3(C)C(=O)C[C@]12C` [CUCURBITACIN D], for which the IC50 in the assay with HT-29 [1] was 0.12 µM; in the assay with HT-29 [2] it was > 20 µM.
`CC(=O)O[C@H]1C(=O)[C@@]2(C)[C@H]([C@H](OC(=O)c3ccccc3)[C@]3(O)C[C@H](OC(=O)[C@H](O)[C@@H](NC(=O)c4ccccc4)c4ccccc4)C(C)=C1C3(C)C)[C@]1(OC(C)=O)CO[C@@H]1C[C@@H]2O` [PACLITAXEL] showed an IC50 with HT-29 [1] of 0.006 µM.
Consider `C/C(C=O)=C\[C@H]1C[C@](C)(O)[C@H]2[C@@H](C[C@@]3(C)[C@@H]4CC=C5[C@@H](CC[C@H](O)C5(C)C)[C@]4(C)C(=O)C[C@]23C)O1` [ELAEOCARPUCIN E], for which, in the assay on HT-29 [1], the half-maximal inhibitory concentration (IC50) is > 10 µM.
